Source: PubChem
HCT116 PTEN-null: suppresses growth of cells with PTEN deletion. HCT116 PTEN-null viability, CellTiter-Glo, 60 h; active compounds read low. viability, % at 10 µM. actives 1.2% (n = 140,000);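 active means viability at or below a set limit, 4 SD under the median of all tested compounds, cut at about 3.7% in these data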;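 further: PTEN knockout HCT116 line with beta catenin targeted HCT116 as companion control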
HUVEC prolif 384: human endothelial cell proliferation inhibition; HUVEC proliferation, CellTiter-Glo luminescence, 72 h; active compounds read low; viability, % at 10 µM (by protocol); actives 1.1% (n = 86,000); AID 648;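 active means viability at or below 30%; inactive means viability above 30%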
Fibroblast inh: blocks proliferation of human lung fibroblasts. LL 47 human lung fibroblast viability, ATP luminescence; active compounds read low. actives 1.1% (n = 85,000). viability, % at 10 µM;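 active means viability at or below 50% in the single dose screen; inactive means viability above 50%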;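 further: compound exposure lasted 72 h before the ATP readout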
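test system = LL 47 human lung fibroblasts | amount = 1,150 fibroblasts seeded per well | medium = 15% FBS in IMEM | times = overnight cell rest, 72 h compound treatment at 37 °C | measured by = CellTiter-Glo luminescence measuring cellular ATP | read-out = viability percentage against median untreated-cell control | benchmarks = cell-only wells, no compound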
H69AR growth 86K: growth inhibitors of human H69AR lung tumor cells | H69AR lung tumor viability, ATP luminescence, 72 h; active compounds read low | viability, % at 10 µM | actives 6% (n = 85,000);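 active means viability at or below 40%; inactive means viability above 40%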;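 further: multidrug resistant small cell line overexpressing MRP-1 efflux transporter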
bCat KO growth: beta-catenin-lacking colon tumor cell growth suppression. HCT116 beta-catenin knockout viability, CellTiter-Glo, 60 h; active compounds read low. viability, % at 10 µM. actives 1.5% (n = 140,000). AID 818;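 active means viability at or under a set limit, the compound median less 4 SD, cut at about 6% in these data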
Numbers stand for hits; - = inactive; . = not tested or not shown. This is one part of a sample in which hits are shown more often than they occur.

SMILES	HCT116 PTEN-null	HUVEC prolif 384	Fibroblast inh	H69AR growth 86K	bCat KO growth
CCOc1cc2c(cc1C(C)(C)C)NC(=O)CS2	-	-	-	37	-
COc1ccc2c(c1)CCc1c(C(=O)N3CC4(C)CC3CC(C)(C)C4)noc1-2 (stereo not drawn)	-	-	-	35	-
CCOC(=S)SCC(=O)N1CCc2ccccc2C1C1C(=O)CCCC1=O (stereo not drawn)	-	.	.	.	-
CCOC(=O)CN1C2=NCCN2c2ccccc21	-	-	-	-	-
CCc1nnc(NC(=O)c2c(O)c3cccc4c3n(c2=O)CC4)s1	.	-	-	1.8	.
N#Cc1ccccc1OCC(=O)Nc1c(C(=O)C2CC2)oc2ccccc12	-	-	-	7.6	-
Cc1ccc(Nc2nc(N)nc(CN3CCN(c4ccccc4F)CC3)n2)cc1	-	-	-	-	-
CC(=O)NCCC(=O)Nc1sc2c(c1-c1nc3ccccc3[nH]1)CCCC2	-	-	-	36	-
N#Cc1c(NC(=O)CSc2ncn[nH]2)sc2c1CCCC2	-	-	-	18.1	-
O=C(Nc1nnc(-c2ccc(F)cc2)o1)c1cc(Cl)sc1Cl	-	.	.	.	-
CSCC[C@H](NC(=O)C1CCN(S(=O)(=O)c2ccc(C)cc2)CC1)C(=O)NC1CCS(=O)(=O)C1 (stereo partly drawn)	-	.	.	.	-
CC(=O)NC1=C(NC2CCS(=O)(=O)C2)C(=O)c2ccccc2C1=O (stereo not drawn)	-	.	.	.	-
COc1ccc2nc(NCCO)[nH]c2c1	-	-	-	-	-
COc1ccc(S(=O)(=O)Cc2ccc(C(=O)N3CCN(c4cccc(C)c4)C(C)C3)o2)cc1 (stereo not drawn)	-	-	-	25.2	-
O=C(Nc1cc(N2CCOCC2)ncn1)Nc1cccc2ccccc12	-	-	-	32	-
CCOC(=O)C1CCCN(C(=O)CN2C(=O)/C(=C/c3ccc(OC)cc3)Oc3ccccc32)C1 (stereo not drawn)	-	.	.	.	-
CCOC(=O)/C=C1\SCC(=O)N1CC(=O)NCc1cccc(Cl)c1	-	.	.	.	-
Cc1cc(N2C3CCC2CC(O)(c2ccc(F)cc2)C3)nc(-c2ccccc2)n1 (stereo not drawn)	-	-	-	26	-
O=C1/C(=C/c2cccnc2)Oc2cc(OS(=O)(=O)c3ccc(Cl)cc3)ccc21	-	-	-	-	-
CCOC(=O)c1c(C)[nH]c(C(=O)OCC(=O)Nc2cc(C)ccc2OC)c1C	-	-	23	16	2.2
CSc1nc2ccc3nc(NC(=O)c4ccccc4)sc3c2s1	-	-	-	32	-
CCCn1c(C)nc2c(c1=O)c1nc3ccccc3nc1n2CCC1=CCCCC1	-	-	-	13	-
CC(Sc1nc(-c2ccccc2)cs1)C(=O)Nc1ccc(Cl)cn1 (stereo not drawn)	-	.	.	.	-
Cc1ccc(S(=O)(=O)Oc2ccccc2/C=N/NC(=O)c2c(Cl)cnn2C)cc1	-	-	-	33	-
COc1cccc(C(=O)NC(=S)N2CCN(c3ccc(C(F)(F)F)cc3[N+](=O)[O-])CC2)c1	-	.	.	.	-
SMILES	HCT116 PTEN-null	HUVEC prolif 384	Fibroblast inh	H69AR growth 86K	bCat KO growth
CCOc1ccc2[nH]c(=O)c(CN(Cc3ccco3)C(=O)c3cccc(F)c3)cc2c1	-	-	-	-	-
COC(=O)c1ccc(Oc2cc(C)nc(SC)n2)cc1	-	-	-	30	-
O=C(CSc1ncnc2c1oc1ccccc12)Nc1nc2ccccc2s1	-	16	-	13	-
Cc1csc(NC(=O)c2nc(-c3ccccc3)n(-c3ccccc3)n2)n1	-	-	.	26.1	-
C[N+]1=C(/C=C/Nc2ccccc2Cl)C(C)(C)c2ccccc21	-	.	.	.	-
Cc1oc(C)c2c(=O)ccc3c(c12)OC(N)=C(C#N)C3c1ccccc1 (stereo not drawn)	-	-	-	-	-
Cc1cccc(C)c1OCC(=O)N=Nc1c(O)[nH]c2ccc(Br)cc12	-	17	-	1.9	-
COc1cc2nc(C3CC3)n(NC(=O)c3ccc(Cl)cc3)c(=O)c2cc1OC	-	-	-	24.4	-
CC1CCCCN1C(=O)CSc1nc(C2CC2)nc2c1cnn2-c1ccccc1 (stereo not drawn)	-	.	.	.	-
CC(C)(C)OC(=O)N[C@@H](Cc1ccccc1)c1nnc(SCC(=O)c2ccc(Cl)cc2)o1	-	-	29.4	-	-
O=C(c1cn(-c2ccccc2)nc1-c1cccs1)N(CCO)Cc1ccccc1	-	-	-	23	-
O=C1CC(c2ccccc2)n2nc(NC(=O)c3ccccn3)nc2N1 (stereo not drawn)	-	-	-	29	-
CCCCOc1ccc2c(C)cc(=O)oc2c1OCCCC	-	-	-	-	-
C=CCOC(=O)C1=C(C)NC(SCC(=O)Nc2nccs2)=C(C#N)C1c1cccs1 (stereo not drawn)	-	18	-	28	-
COc1ccc([N+](=O)[O-])cc1NC(=O)C(C)Sc1nc(C)c(C)c(C)n1 (stereo not drawn)	-	.	.	.	-
Cc1ccc(-c2nnn(CC(=O)N(CC(=O)NC3CCCCC3)c3ccc(F)c(Cl)c3)n2)o1	-	-	39.8	8.3	-
CCC1SC(CC)C(=O)N(CC(=O)Nc2ccc3c(c2)OCO3)C1=O (stereo not drawn)	-	.	.	.	-
O=C(NCc1cccnc1)/C(=C\c1ccc(-c2ccc(Cl)c(Cl)c2)o1)S(=O)(=O)c1ccccc1	1.5	.	.	.	1.8
Cc1onc(-c2c(Cl)cccc2Cl)c1C(=O)N/N=C(\N)COc1ccc(Cl)cc1	-	.	.	.	5.9
Cc1ccc(-n2c(O)c(C=NCc3ccccn3)c3ccccc3c2=O)cc1C	-	.	.	.	-
COc1ccc(N(C(=O)Cc2cccs2)C(C(=O)NC2CCCCC2)c2cccn2C)cc1 (stereo not drawn)	-	-	-	-	-
COc1ccc(C2CC(c3c(-c4ccccc4)c4cc(Cl)ccc4[nH]c3=O)=NN2S(C)(=O)=O)cc1 (stereo not drawn)	-	-	-	14	-
CC1(C)Cc2c(sc(/N=C/N3CCCC3)c2C#N)C(C)(C)N1	-	-	-	-	-
CC(C)[C@@H]1NC(=O)c2cc([N+](=O)[O-])cc(I)c2NCCCC[C@@H](C(=O)NC(CC(=O)O)C(N)=O)NC(=O)[C@H](CO)NC1=O (stereo partly drawn)	-	.	.	.	-
CCOC(=O)C(C)Oc1cccc2c(=O)n(CC(=O)Nc3ccc4c(c3)OCCO4)ccc12 (stereo not drawn)	-	-	-	-	-
SMILES	HCT116 PTEN-null	HUVEC prolif 384	Fibroblast inh	H69AR growth 86K	bCat KO growth
COc1cc2c(cc1NC(=O)CSc1nnc(Cc3cccs3)n1C)oc1ccccc12	-	-	-	3.9	-
CCOC(=O)CC(C)(C)/C(C)=N/Nc1ccc([N+](=O)[O-])cc1[N+](=O)[O-]	-	.	.	.	-
O=C(CSc1nnnn1-c1ccccc1)Nc1nsc(-c2ccc(Cl)cc2)n1	-	-	-	-	-
CCOC(=O)c1[nH]c2ccc(OC)cc2c1NC(=O)c1nonc1C	-	-	-	-	-
Cc1cc(SCC(=O)c2cc(C)n(C)c2C)nc2ccccc12	-	.	.	.	-
CCNc1ccc(C(=O)OCC)cc1NC(=O)c1cccc(S(=O)(=O)N(C)c2ccccc2)c1	-	.	.	.	-
CCN(CC)c1ccc(/C=C2/SC(=O)N(C(C)C)C2=O)o1	-	.	.	.	5.6
c1ccc(-c2nc(N3CCCCCC3)c3ccccc3n2)nc1	3.4	-	37	7.6	3.8
